Measured values published in ChEMBL document CHEMBL1144221, “Novel naphthoquinone and quinolinedione inhibitors of CDC25 phosphatase activity with antiproliferative properties” (Bioorg Med Chem, 2008).

Assays:
[1] = system: HeLa; assay: Cytotoxicity against human HeLa cells after 96 h by WST1 colorimetric assay
[2] = target: T1, M-phase inducer phosphatase 2 (Homo sapiens, UniProt P30305); assay: Inhibition of human recombinant fused MBP-CDC25B3
T1 sequence (P30305 whole entry): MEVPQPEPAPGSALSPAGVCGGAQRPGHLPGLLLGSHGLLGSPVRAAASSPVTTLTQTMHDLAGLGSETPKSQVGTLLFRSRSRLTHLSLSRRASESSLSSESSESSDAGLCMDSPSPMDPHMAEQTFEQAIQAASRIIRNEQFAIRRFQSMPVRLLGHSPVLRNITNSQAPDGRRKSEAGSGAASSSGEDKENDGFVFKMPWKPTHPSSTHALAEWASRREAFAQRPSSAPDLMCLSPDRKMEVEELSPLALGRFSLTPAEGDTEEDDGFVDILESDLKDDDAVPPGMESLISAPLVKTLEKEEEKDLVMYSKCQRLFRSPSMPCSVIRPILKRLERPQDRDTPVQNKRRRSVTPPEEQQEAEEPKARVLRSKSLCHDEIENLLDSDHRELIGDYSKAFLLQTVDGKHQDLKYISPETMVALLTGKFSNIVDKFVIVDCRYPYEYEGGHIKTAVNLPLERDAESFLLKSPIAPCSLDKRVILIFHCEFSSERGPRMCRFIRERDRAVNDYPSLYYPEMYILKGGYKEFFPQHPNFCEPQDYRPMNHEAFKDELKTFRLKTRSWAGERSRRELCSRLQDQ

[3] = target: T1, M-phase inducer phosphatase 2; assay: Inhibition of human recombinant CDC25B
[4] = system: HeLa; assay: Cell cycle arrest in asynchronous human HeLa cells assessed as accumulation at G0/G1 phase at 10 uM after 24 hrs by flow cytometry; format: functional
In short: (§1)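 Asynchronous HeLa cells grown 24 h, then treated 24 h at 10 or 50 µM. Cells were trypsinized, fixed in cold ethanol and permeabilized with 0.25% Triton X-100. They were stained with anti-H3P/Alexa 488 antibody, treated with RNase and stained with propidium iodide (10 µg/mL). Flow cytometry gave the percentage of cells in G0/G1, S and G2/M. Three independent runs; DMSO served as negative control.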

[5] = system: HeLa; assay: Cell cycle arrest in asynchronous human HeLa cells assessed as accumulation at G2/M phase at 10 uM after 24 hrs by flow cytometry; format: functional
In short: as §1

[6] = system: HeLa; assay: Cell cycle arrest in asynchronous human HeLa cells assessed as accumulation at S phase at 10 uM after 24 hrs by flow cytometry; format: functional
In short: as §1

[7] = system: HeLa; assay: Antiproliferative activity against human HeLa cells after 10 days by clonogenic assay; format: functional, cell-based; conditions: 240 h
In short: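 HeLa cells seeded at 100 cells/well, grown 24 h at 37 °C in 5% CO₂, then given medium with inhibitor at increasing concentrations (up to 100 µM) for 10 days. Colonies were fixed in 10% formaldehyde, stained with crystal violet and counted to get plating efficiency. IC50 was taken from the dose-response curve.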

Compound: O=C1C(Br)=C(Br)C(=O)c2ncccc21
- IC50 [1]: 21.5 µM
- IC50 [2]: 5.3 µM

Compound: O=C(CSC1=C(SCC(=O)OCc2ccccc2)C(=O)c2ccccc2C1=O)OCc1ccccc1
- IC50 [3]: 3.4 µM

Compound: O=C1C(SCCO)=C(SCCO)C(=O)c2ccccc21
- IC50 [1]: 10.8 µM
- Activity [4]: 56%
- Activity [5]: 19%
- Activity [6]: 25%
- IC50 [7]: 8.5 µM

Compound: C[C@@]12CCCc3coc(c31)C(=O)c1cc3c(cc12)C(=O)C1=C(NCCS1(=O)=O)C3=O [ADOCIAQUINONE B]
- IC50 [3]: 0.07 µM
